Series [1] can be described thus: Inhibition of Mycobacterium tuberculosis CYP121A1 mediated cYY conversion to mycocyclosin assessed as fold change in cYY level at 100 uM incubated for 2 hrs in the presence of NADPH by LC-MS activity assay relative to clotrimazole. The series is classed as ADME. Particulars: recombinant enzyme.
Series [2] is described as follows: Binding affinity to Mycobacterium tuberculosis CYP121A1 expressed in Escherichia coli HMS174 (DE3) assessed as thermal stability by measuring increase in melting temperature at 1mM by SYPRO orange dye based differential scanning fluorimetry assay. Particulars: 1000 µM. The method in brief: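 Protein at 5 μM in 100 mM potassium phosphate pH 6.9 with 2.5× Sypro Orange. Ligand 1 mM final, 4% DMSO-d6. Scanned 25–95 °C in 0.5 °C steps of 30 s. Positive Tm shifts repeated in triplicate and averaged over four runs.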

Series [3] is described as follows: Binding affinity to Mycobacterium tuberculosis CYP121A1 expressed in Escherichia coli HMS174 (DE3) assessed as dissociation constant by isothermal titration calorimetry. The series is classed as ADME. In a few lines:
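Untagged His-purified CYP121A1 at 50 μM in 50 mM Tris-HCl, 1 mM EDTA, pH 7.2, with 10% DMSO-d6. Ligand at 0.5 or 2.5 mM final. One 0.2 μL injection discarded, then 19 injections of 2 μL at 120 s intervals, 25 °C. Ligand-into-buffer heats subtracted. One-site fit, N fixed at 1 for weak binders or left free.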
(In general: Isothermal titration calorimetry measures the heat released or taken up as one component is titrated into another.)

Series [4] is described as follows: Inhibition of cYY binding to Mycobacterium tuberculosis CYP121A1 expressed in Escherichia coli HMS174 (DE3) assessed as dissociation constant of cYY preincubated with compound followed by substrate addition by competitive UV-visible spectroscopic analysis. It counts as ADME. The method in brief:
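CYP121A1 at 5 μM. […] UV-vis difference spectra processed as for direct titrations and fitted to the Hill equation for Kd.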

In series [5] the test system is Mycobacterium tuberculosis. Kind of series: Antimycobacterial activity against Mycobacterium tuberculosis H37Rv assessed as inhibition of bacterial growth in presence of Mycobacterial minimal medium with cholesterol measured for 2 weeks by resazurin based colorimetric assay. The series is classed as functional. Particulars: 336 h. In a few lines:
(§1)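 Mtb H37Rv grown in 7H9 with 10% ADC, 0.05% tyloxapol, 0.02% glycerol to OD600 ~1, then pre-adapted 8 days at 37 °C in the test medium (c7H9, 7H9-Low BSA or MMM-Ch). DMSO stocks serially diluted, 400 to 0.78 μM, about 10^5 CFU per well. Incubated at 37 °C for 1 week (c7H9, Low BSA) or 2 weeks (MMM-Ch). 0.02% resazurin added for 1 day more. MIC90 read visually as lowest concentration with no colour change.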
In general terms: Alamar Blue is a resazurin reagent that responds to reducing activity.

Series [6] deals with Mycobacterium tuberculosis. Nature of the series: Antimycobacterial activity against Mycobacterium tuberculosis H37Rv assessed as inhibition of bacterial growth in presence of middlebrook 7H9/BSAADN//tyloxapol/glycerol medium measured for 1 week by resazurin based colorimetric assay. It counts as functional. Particulars: 168 h, time 1 weeks. In a few lines:
as §1

Series [7] relates to Mycobacterium tuberculosis. Nature of the series: Antimycobacterial activity against Mycobacterium tuberculosis H37Rv assessed as inhibition of bacterial growth in presence of middlebrook 7H9/ADC/tyloxapol/glycerol medium measured for 1 week by resazurin based colorimetric assay. The series is classed as functional. Particulars: 168 h, time 1 weeks. In a few lines: as §1

The Kd is the concentration at which binding is half-saturated. The term MIC90 denotes the lowest concentration that inhibits either 90% of growth or 90% of the strains tested, depending on the study.

For the molecule `c1ccc2c(CCc3ccncc3)c[nH]c2c1`, the “fold change (FC)” value in series [1] was 1.1.

Take `c1ccc2c(CCc3ccncn3)c[nH]c2c1`: the “fold change (FC)” value in series [1] turned out to be 1.8. In series [2], the deltaTm was 3.5 °C.

On to `Nc1[nH]nc(-c2ccc(O)cc2)c1-c1ccc(O)cc1`, for which, in series [3], the equilibrium dissociation constant (Kd) amounted to 20 µM. For the same molecule, in series [2], the deltaTm was determined as 1 °C.

On to `c1ccc2c(c1)OCCN2c1nccc(CCc2c[nH]c3ccccc23)n1`, for which the Kd in series [4] was 17.5 µM. In addition, the “fold change (FC)” value in series [1] came to 0.1. On to `Clc1ccc2[nH]cc(CCc3ccncc3)c2c1`, for which the “fold change (FC)” value in series [1] is reported as 2.3. With `c1ccc2c(CCc3nc4c(c(N5CCOCC5)n3)CNC4)c[nH]c2c1`, in series [1], the “fold change (FC)” value is recorded as 4.1. Also, the deltaTm in series [2] turned out to be 3.5 °C. Turning to `N[C@H](Cc1c[nH]c2ccccc12)c1nc(-c2ccccc2)cs1`, the MIC90 in series [5], in series [6] and in series [7] was 40 µM in each case. On to `c1ccc2c(CCc3nc4c(c(N5CCOCC5)n3)CCNC4)c[nH]c2c1`, for which the “fold change (FC)” value in series [1] is reported as 1.3. For the same molecule, the deltaTm in series [2] is 1 °C. Regarding `Cn1cc(CCc2ccnc(N3CCOCC3)n2)c2ccccc21`, the “fold change (FC)” value in series [1] was 2.1.

Take `Brc1ccc2c(c1)N(c1nccc(CCc3c[nH]c4ccccc34)n1)CCO2`: the “fold change (FC)” value in series [1] is given as 0.3.

As to `Oc1ccc2[nH]cc(CCc3ccnc(N4CCOCC4)n3)c2c1`, the “fold change (FC)” value in series [1] is reported as 3.5. Moreover, in series [2], the deltaTm was determined as 0.5 °C.

As for `N[C@H](Cc1c[nH]c2ccccc12)c1nc(-c2ccccn2)cs1`, the MIC90 in series [5], in series [6] and in series [7] was 40 µM throughout. As for `Fc1ccc2[nH]cc(CCc3ccnc(N4CCOCC4)n3)c2c1`, in series [1], the “fold change (FC)” value turned out to be 10.6.

Turning to `FC(F)(F)Oc1ccc2[nH]cc(CCc3ccnc(N4CCOCC4)n3)c2c1`, the “fold change (FC)” value in series [1] is 1.1. Regarding `c1ccc2c(CCc3nc4c(c(N5CC6CCC(C5)O6)n3)CNC4)c[nH]c2c1`, the deltaTm in series [2] came to 2.4 °C. For the molecule `COC1CN(c2nccc(CCc3c[nH]c4ccccc34)n2)C1`, the “fold change (FC)” value in series [1] is given as 1.2. Still for that read-out and setting: then `c1ccc2c(CCc3ccnc(N4CCCOCC4)n3)c[nH]c2c1`, with 4.7. Consider `N[C@H](Cc1c[nH]c2ccccc12)c1nc(-c2ccc(OC(F)(F)F)cc2)cs1`, for which the MIC90 in series [5], in series [6] and in series [7] was 40 µM in each case.

On to `c1ccc2c(CCc3ccnc(N4CCOCC4)n3)c[nH]c2c1`, for which the Kd in series [4] is 25.2 µM. In series [1], the “fold change (FC)” value worked out at 4.7. For `Ic1ccc2[nH]cc(CCc3ccncc3)c2c1`, the “fold change (FC)” value in series [1] turned out to be 1.9.

For `COc1ccc2[nH]cc(CCc3ccncc3)c2c1`, the “fold change (FC)” value in series [1] came to 1. In the case of `Fc1ccc2[nH]cc(CCc3ccncc3)c2c1`, in series [1], the “fold change (FC)” value is on record as 3.5. Consider `FC(F)(F)Oc1ccc2[nH]cc(CCc3ccncc3)c2c1`, for which, in series [1], the “fold change (FC)” value amounted to 1.2. Same read-out and setting: as for `COC1CN(c2nccc(CCc3c[nH]c4ccc(Br)cc34)n2)C1`, the figure is 1.8; as for `Brc1ccc2[nH]cc(CCc3ccncc3)c2c1`, 1.3; as for `Brc1ccc2[nH]cc(CCc3ccnc(N4CCOCC4)n3)c2c1`, 3.8.
